Experimental data taken from paper PMC5096746 (Drug Design, Development and Therapy, 2016).
Marks after values point to notes of the source that are not given here.

Legend:
TNFα = test: In vitro TNFα assay; assay type: cell-based; details: Mus musculus, RAW264.7, read-out: TNFα inhibition
Summary of the method: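 Macrophages grown in RPMI 1640 with 10% FBS, penicillin and streptomycin. Cells preincubated with cytochalasin D (2.5 μM/10^6 cells) for 30 min, then seeded at 2×10^6 cells/mL. LPS added with test compound or celecoxib at 20 μM for 24 h. Supernatant TNFα measured by sandwich ELISA (TMB substrate, 30 min dark, H2SO4 stop, A450) against kit standard.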

[1] = tested on: NO (nitrite) in RAW264.7 mouse macrophages; test: Nitric oxide; assay type: cell-based; details: 20 µM compound, LPS-stimulated, LPS alone 20.46±1.03
[2] = tested on: carrageenan-induced rat-paw edema; test: Carrageenan-induced rat-paw edema, in vivo anti-inflammatory activity; design: species or system Wistar rats; details: oral, dose equimolar to ibuprofen 20 mg/kg; for Anti-inflammatory activity (% inhibition ± SEM) 3 hours: 3 hours post-carrageenan; for Anti-inflammatory activity (% inhibition ± SEM) 4 hours: 4 hours post-carrageenan
gastric mucosa = test: Acute ulcerogenic activity; assay type: in vivo; details: rats
Summary of the method: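 Rats; controls received 0.5% carboxymethyl cellulose. After dosing, rats were fed a normal diet for 17 h and then killed. Stomachs opened along the greater curvature and mucosa examined under microscopy. Scoring: 0.5 redness, 1 spot ulcer, 1.5 haemorrhagic streaks, 2 ulcers >3 but <5, 3 ulcers >5. Severity index = treated-group mean score minus control mean.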

Structure (SMILES) | inhibition at 20 µM (TNFα) | NO (nitrite/mg, mmol/mg) 20 µM [1] | NO (nitrite/mg, mmol/mg) 20 µM ([1]; listed as celecoxib) | Anti-inflammatory activity (% inhibition ± SEM) 3 hours [2] | Anti-inflammatory activity (% inhibition ± SEM) 4 hours [2] | Gastric ulceration / mucosal damage (histopathology, in words) (gastric mucosa; 60 mg/kg) | Ulcerogenic activity (severity index ± SEM) (gastric mucosa; 60 mg/kg oral, killed after 17 hours, mean score minus control score)
Cc1ccc(-c2cc(C(F)(F)F)nn2-c2ccc(S(N)(=O)=O)cc2)cc1 [Celecoxib, celecoxib] | 72% | 7.53 ± 0.23 mmol/mg | 7.53 mmol/mg | – | – | – | –
c1ccc(COc2ccc(-c3nn(-c4ccccc4)cc3CNc3ccccc3)cc2)cc1 [Compound 5a, N-((3-(4-(Benzyloxy)phenyl)-1-phenyl-1H-pyrazol-4-yl)methyl)aniline] | – | – | – | 50.77±4.28 ^c % | 47.91±4.39 ^c % | – | –
CC(C)Cc1ccc(C(C)C(=O)O)cc1 (stereo not drawn) [Ibuprofen, ibuprofen] | – | – | – | 81.32±0.59 ^a % | 79.23±0.4 ^a % | mucosal cell damage | 1.16±0.4
